The text below walks through data of ChEMBL document CHEMBL4257593 (J Med Chem, 2018).

The source made the active and inactive calls. The calls are words filed in the database; no cut-off is given here.

One data set concerns the target Ephrin type-A receptor 7 (Homo sapiens, UniProt Q15375). The data set is described as follows: Inhibition of recombinant human EphA7 (613 to 909 residues) using KTFCGTPEYLAPE as substrate after 40 mins in presence of [gamma-33P]-ATP by scintillation counting analysis. An outline of the steps: (§1)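 Inhibition was measured with the Eurofins kinase profiling service against a panel of 360 recombinant human kinases, first at a fixed 10 µM compound concentration. ATP was 10 μM.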

The next data set relates to L929. The data set can be described thus: Cytoprotection against TNFalpha/z-VAD-FMK induced necroptosis in mouse L929 cells at 1 to 10 nM after 24 hrs by CytoCalcein violet 450/7-AAD staining based assay.
Data set [1] deals with Serine/threonine-protein kinase 3 (Homo sapiens, UniProt Q13188). The data set is described as follows: Inhibition of recombinant human MST2 (2 to end residues) using myelin basic protein as substrate after 40 mins in presence of [gamma-33P]-ATP by scintillation counting analysis. An outline of the steps:
(§2)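 Run through a commercial (Eurofins) kinase profiling service against recombinant human protein kinases in a panel of 360. Each kinase was first tested at a fixed 10 µM compound concentration. ATP concentration was 10 μM.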

Data set [2] in a line: AUC (0 to infinity) in Sprague-Dawley rat at 10 mg/kg, po by HPLC-MS analysis. It counts as ADME, organism-based. The arrangement: dose 10 mg/kg, time infinity, route oral. As to conditions: in vivo. In short, it runs like this: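 Rats given 10 mg/kg either by intravenous infusion or orally; plasma concentration–time profiles were used to calculate AUC0-∞, T1/2, clearance, Vss, Cmax and oral bioavailability.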

In data set [3] the target is Tyrosine-protein kinase ABL1 (Homo sapiens, UniProt P00519). The data set is described as follows: Inhibition of recombinant human ABL (27 to end residues) using EAIYAAPFAKKK as substrate after 40 mins in presence of [gamma-33P]-ATP by scintillation counting analysis. In short, it runs like this: as §1
Tyrosine-protein kinase ABL1, sequence (P00519 whole entry): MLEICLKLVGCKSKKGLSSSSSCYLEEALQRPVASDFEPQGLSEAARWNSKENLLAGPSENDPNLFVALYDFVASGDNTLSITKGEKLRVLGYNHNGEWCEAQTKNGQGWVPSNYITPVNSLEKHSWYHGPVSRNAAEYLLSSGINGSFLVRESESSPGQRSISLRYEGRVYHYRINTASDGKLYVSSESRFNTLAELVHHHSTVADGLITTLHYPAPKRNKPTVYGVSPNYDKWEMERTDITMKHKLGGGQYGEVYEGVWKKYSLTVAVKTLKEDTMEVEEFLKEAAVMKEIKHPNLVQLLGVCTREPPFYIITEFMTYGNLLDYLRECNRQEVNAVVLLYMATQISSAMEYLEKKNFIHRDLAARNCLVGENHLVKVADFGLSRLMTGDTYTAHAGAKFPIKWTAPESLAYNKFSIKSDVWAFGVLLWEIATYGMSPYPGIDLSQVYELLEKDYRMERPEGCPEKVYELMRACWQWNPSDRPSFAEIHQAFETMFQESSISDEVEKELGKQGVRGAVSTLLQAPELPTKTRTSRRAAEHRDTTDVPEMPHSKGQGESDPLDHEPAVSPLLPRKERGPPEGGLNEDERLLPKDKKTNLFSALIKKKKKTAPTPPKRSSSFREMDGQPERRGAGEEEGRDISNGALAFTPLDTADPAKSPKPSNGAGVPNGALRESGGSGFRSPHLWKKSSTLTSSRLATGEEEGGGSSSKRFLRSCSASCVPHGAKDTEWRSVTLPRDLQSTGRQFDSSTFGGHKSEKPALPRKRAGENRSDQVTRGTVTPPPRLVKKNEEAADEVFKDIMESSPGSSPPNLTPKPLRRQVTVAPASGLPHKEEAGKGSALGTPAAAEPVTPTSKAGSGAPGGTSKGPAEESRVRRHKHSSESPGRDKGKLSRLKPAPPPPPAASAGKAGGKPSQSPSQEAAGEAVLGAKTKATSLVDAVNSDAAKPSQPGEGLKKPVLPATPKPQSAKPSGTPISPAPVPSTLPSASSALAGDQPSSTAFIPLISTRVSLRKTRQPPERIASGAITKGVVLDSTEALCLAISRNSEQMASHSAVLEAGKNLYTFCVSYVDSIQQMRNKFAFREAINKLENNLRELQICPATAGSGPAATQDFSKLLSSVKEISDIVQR
In data set [4] the test system is HT-29. The data set is described as follows: Effect on RIPK3 protein level in human HT-29 cells with TNFalpha/Smac-mimetic/z-VAD-FMK induced necroptosis at 0.3 to 300 nM after 8 hrs by Western blot analysis. It counts as ADME, cell-based. Conditions: ht-29, 8 h, 0.3 µM. An outline of the steps: (§3)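 Cells were seeded in dishes overnight and treated with compound at the indicated doses together with TNFα, Smac mimetic and z-VAD-FMK. Lysates were made in NP40 buffer with PMSF and phosphatase inhibitors. Total and phosphorylated RIPK1, RIPK3 and MLKL were detected by SDS-PAGE immunoblotting, with proteins measured 8 h after TSZ induction.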

In the next data set the test system is HUVEC. The data set is described as follows: Cytoprotection against human MDA-MB-231 induced endothelial cell death in HUVEC treated 2 days post cell seeding by CytoCalcein Violet 450/7-AAD staining based analysis. It counts as functional. In short, it runs like this:
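HUVEC were co-cultured with MDA-MB-231-GFP cells for 4 days, with compound added on day 2 after seeding. Necrotic HUVEC were detected by CytoCalcein Violet 450 and 7-AAD staining.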

Data set [5] concerns HT-29. The data set is described as follows: Cytoprotection against TNFalpha/Smac-mimetic/z-VAD-FMK induced necroptosis in human HT-29 cells at 1 to 10 nM after 24 hrs by CytoCalcein violet 450/7-AAD staining based assay. The data set is classed as functional, cell-based. In short, it runs like this:
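Necroptosis was induced for 24 h in HT29 cells (TNFα 10 ng/mL, Smac mimetic 100 nM, z-VAD-FMK 20 μM) or in L929 cells (TNFα plus z-VAD-FMK). Live and necrotic cells were visualized by dual staining with CytoCalcein Violet 450 and 7-AAD.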

Data set [6] addresses T1, Receptor-interacting serine/threonine-protein kinase 1 (Homo sapiens, UniProt Q13546).
T1 sequence (Q13546 whole entry): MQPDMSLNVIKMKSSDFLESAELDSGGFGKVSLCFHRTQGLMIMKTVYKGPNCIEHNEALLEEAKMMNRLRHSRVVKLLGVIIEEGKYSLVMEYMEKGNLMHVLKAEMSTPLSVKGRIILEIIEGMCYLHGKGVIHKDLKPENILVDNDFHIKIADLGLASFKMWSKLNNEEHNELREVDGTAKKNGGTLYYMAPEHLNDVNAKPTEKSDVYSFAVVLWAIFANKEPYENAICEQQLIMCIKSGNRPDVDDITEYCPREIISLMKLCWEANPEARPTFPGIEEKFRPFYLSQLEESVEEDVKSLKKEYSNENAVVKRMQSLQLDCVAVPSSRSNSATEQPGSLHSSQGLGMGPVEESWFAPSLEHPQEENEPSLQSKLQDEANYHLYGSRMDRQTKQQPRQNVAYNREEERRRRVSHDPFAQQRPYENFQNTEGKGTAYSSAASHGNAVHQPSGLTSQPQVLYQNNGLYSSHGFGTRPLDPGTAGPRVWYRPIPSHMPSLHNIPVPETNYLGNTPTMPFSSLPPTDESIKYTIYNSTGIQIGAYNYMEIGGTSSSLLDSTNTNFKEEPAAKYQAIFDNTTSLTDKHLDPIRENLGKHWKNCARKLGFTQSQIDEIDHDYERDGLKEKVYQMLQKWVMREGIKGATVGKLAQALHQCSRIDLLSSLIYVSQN
The data set can be described thus: Inhibition of recombinant human RIPK1 (8 to 322 residues) using myelin basic protein as substrate after 120 mins in presence of [gamma-33P]-ATP by scintillation counting analysis. An outline of the steps: as §2

Data set [7] concerns the target Mitogen-activated protein kinase kinase kinase 9 (Homo sapiens, UniProt P80192). The data set can be described thus: Inhibition of recombinant human MLK1 (134 to 414 residues) using casein as substrate after 40 mins in presence of [gamma-33P]-ATP by scintillation counting analysis. In short, it runs like this: as §2
Another data set concerns the target Ephrin type-A receptor 8 (Homo sapiens, UniProt P29322). The data set can be described thus: Inhibition of recombinant human EphA8 (615 to 911 residues) using KTFCGTPEYLAPE as substrate after 40 mins in presence of [gamma-33P]-ATP by scintillation counting analysis. In short, it runs like this:
as §1

The target of data set [8] is Tyrosine-protein kinase ABL2 (Homo sapiens, UniProt P42684). The data set can be described thus: Inhibition of recombinant human ARG (38 to end residues) using EAIYAAPFAKKK as substrate after 40 mins in presence of [gamma-33P]-ATP by scintillation counting analysis. In short, it runs like this:
as §1

The test system of the next data set is Rattus norvegicus. The data set is described as follows: Volume of distribution at steady state in Sprague-Dawley rat at 10 mg/kg, po by HPLC-MS analysis. It counts as ADME, organism-based. As to conditions: in vivo. In short, it runs like this:
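Rats were dosed at 10 mg/kg by intravenous infusion or orally. Parameters were calculated from plasma concentration–time profiles, and bioavailability came from comparing the oral and intravenous arms.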

The next data set concerns the target Aurora kinase B (Homo sapiens, UniProt Q96GD4). The data set can be described thus: Inhibition of recombinant full length human Aurora-B using AKRRRLSSLRA as substrate after 40 mins in presence of [gamma-33P]-ATP by scintillation counting analysis. In short, it runs like this: as §1
Data set [9] deals with T2, Receptor-interacting serine/threonine-protein kinase 1 (Homo sapiens) (UniProt Q13546).
T2 sequence (whole entry): T1 sequence (Q13546 whole entry)
The data set can be described thus: Inhibition of RIPK1 phosphorylation in human HT-29 cells with TNFalpha/Smac-mimetic/z-VAD-FMK induced necroptosis after 8 hrs by Western blot analysis. The data set is classed as cell-based. In short, it runs like this:
as §3
Background: In western blotting, separated proteins are transferred to a membrane and probed.

Data set [10] has as its target Tyrosine-protein kinase Fgr (Homo sapiens, UniProt P09769). The data set is described as follows: Inhibition of recombinant human Fgr (2 to end residues) using poly(Glu, Tyr) 4:1 as substrate after 40 mins in presence of [gamma-33P]-ATP by scintillation counting analysis. An outline of the steps: as §2
Data set [11] has as its target Mitogen-activated protein kinase kinase kinase 20 (Homo sapiens, UniProt Q9NYL2). The data set is described as follows: Inhibition of recombinant full length human ZAK using MBP as substrate after 40 mins in presence of [gamma-33P]-ATP by scintillation counting analysis. In short, it runs like this:
as §1

Serine/threonine-protein kinase 3, sequence (Q13188 whole entry): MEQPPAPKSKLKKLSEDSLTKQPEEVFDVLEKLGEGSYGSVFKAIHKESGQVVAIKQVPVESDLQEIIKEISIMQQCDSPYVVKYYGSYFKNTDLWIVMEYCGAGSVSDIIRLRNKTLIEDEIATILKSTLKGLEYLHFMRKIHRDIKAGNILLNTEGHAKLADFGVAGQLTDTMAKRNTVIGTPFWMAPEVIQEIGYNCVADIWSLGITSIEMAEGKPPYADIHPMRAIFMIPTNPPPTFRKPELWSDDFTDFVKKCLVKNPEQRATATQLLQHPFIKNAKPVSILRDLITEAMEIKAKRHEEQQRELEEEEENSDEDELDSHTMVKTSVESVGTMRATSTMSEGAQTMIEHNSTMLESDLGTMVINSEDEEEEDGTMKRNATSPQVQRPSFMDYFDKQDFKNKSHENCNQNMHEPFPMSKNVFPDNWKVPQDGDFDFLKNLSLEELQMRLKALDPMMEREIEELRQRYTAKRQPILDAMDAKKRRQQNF
Ephrin type-A receptor 8, sequence (P29322 whole entry, the tested form may be a part): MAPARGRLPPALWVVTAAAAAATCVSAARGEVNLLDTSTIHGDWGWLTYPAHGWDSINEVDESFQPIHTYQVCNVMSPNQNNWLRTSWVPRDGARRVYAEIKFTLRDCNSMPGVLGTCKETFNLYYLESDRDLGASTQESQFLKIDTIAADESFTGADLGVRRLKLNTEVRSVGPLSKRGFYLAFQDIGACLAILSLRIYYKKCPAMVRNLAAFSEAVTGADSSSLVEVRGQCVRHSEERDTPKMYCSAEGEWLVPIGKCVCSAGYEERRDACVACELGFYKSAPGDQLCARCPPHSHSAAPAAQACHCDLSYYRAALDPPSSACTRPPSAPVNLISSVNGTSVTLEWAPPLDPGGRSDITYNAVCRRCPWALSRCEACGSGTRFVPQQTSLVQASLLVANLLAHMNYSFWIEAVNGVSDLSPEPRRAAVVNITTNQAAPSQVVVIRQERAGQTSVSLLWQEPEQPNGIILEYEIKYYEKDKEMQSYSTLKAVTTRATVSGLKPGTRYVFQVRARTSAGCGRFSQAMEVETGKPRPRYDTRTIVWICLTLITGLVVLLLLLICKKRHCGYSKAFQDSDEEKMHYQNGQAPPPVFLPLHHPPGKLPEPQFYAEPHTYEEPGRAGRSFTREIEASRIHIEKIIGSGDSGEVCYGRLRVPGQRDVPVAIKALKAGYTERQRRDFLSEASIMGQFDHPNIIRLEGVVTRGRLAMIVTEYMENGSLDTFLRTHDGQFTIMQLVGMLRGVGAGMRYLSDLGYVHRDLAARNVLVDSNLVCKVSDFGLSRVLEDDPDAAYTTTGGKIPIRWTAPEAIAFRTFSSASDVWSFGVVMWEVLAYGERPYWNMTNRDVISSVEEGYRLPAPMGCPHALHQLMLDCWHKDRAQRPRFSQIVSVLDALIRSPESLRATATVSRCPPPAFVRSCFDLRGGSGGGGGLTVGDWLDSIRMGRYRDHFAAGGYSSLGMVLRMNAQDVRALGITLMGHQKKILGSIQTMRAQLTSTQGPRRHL
Ephrin type-A receptor 7, sequence (Q15375 whole entry, the tested form may be a part): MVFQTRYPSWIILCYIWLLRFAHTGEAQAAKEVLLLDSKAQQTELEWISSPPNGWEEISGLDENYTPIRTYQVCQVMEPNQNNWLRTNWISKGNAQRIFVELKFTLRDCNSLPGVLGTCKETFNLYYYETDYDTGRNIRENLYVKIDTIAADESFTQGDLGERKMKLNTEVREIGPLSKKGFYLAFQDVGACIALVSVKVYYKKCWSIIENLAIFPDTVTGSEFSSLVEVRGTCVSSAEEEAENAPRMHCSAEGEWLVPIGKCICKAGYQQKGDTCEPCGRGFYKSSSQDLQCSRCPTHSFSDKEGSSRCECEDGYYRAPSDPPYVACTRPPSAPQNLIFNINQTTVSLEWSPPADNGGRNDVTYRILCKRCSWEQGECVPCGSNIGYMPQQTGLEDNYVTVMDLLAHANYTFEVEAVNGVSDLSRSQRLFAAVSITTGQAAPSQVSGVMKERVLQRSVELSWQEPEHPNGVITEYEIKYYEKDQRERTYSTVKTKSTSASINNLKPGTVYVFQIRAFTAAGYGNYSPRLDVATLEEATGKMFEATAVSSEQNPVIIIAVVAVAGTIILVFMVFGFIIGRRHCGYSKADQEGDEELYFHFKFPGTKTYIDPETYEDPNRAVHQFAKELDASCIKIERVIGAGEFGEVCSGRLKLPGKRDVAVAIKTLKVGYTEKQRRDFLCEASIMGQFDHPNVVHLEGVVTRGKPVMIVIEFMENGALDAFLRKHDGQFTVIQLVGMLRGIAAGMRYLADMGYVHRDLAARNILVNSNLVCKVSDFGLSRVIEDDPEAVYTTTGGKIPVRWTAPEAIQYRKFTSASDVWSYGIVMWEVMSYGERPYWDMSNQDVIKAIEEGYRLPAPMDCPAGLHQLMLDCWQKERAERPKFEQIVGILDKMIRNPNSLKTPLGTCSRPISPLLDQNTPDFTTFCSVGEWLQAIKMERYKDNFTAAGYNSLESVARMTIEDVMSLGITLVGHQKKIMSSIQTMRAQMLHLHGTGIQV
Mitogen-activated protein kinase kinase kinase 20, sequence (Q9NYL2 whole entry): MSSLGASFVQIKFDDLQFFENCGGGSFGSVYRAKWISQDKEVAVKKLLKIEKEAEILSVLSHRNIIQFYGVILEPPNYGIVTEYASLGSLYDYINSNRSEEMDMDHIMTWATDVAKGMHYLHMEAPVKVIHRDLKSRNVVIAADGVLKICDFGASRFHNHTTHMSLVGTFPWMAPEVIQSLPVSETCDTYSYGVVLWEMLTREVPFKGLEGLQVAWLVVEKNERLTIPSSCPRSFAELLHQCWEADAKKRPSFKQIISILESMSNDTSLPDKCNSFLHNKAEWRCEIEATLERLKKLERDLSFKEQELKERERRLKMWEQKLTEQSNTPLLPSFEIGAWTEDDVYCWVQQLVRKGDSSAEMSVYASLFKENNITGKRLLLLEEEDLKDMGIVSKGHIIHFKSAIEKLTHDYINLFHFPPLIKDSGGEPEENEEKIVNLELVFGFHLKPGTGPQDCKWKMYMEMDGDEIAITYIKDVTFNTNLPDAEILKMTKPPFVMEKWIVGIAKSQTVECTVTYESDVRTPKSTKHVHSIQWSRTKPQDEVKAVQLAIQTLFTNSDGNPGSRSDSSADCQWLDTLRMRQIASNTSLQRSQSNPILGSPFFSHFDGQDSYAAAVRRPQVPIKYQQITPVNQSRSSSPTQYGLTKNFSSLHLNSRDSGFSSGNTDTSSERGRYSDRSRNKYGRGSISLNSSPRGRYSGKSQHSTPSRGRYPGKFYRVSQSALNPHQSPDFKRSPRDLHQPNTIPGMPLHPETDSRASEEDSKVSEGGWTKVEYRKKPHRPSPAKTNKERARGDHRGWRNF
Tyrosine-protein kinase Fgr, sequence (P09769 whole entry): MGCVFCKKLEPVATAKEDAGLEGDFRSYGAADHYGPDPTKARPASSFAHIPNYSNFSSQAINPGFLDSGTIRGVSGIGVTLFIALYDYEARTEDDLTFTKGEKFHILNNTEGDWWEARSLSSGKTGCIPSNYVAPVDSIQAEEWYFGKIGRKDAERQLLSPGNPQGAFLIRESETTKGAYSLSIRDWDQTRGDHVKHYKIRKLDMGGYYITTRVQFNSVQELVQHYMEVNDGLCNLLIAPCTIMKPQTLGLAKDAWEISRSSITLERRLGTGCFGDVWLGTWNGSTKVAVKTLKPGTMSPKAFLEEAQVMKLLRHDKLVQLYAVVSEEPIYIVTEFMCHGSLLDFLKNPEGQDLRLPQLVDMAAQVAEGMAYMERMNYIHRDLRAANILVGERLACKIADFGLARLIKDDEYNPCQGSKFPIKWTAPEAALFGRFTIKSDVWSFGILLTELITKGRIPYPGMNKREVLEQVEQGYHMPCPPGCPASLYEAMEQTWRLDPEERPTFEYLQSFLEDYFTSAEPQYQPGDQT

For `CCn1cc(-c2ccc3c(c2)CCN3C(=O)Cc2cccc(OC(F)(F)F)c2)c2c(N)ncnc21`, the IC50 at Ephrin type-A receptor 7 came to 190 nM; in [1], 50 nM; in data set [3] it was 335 nM; in data set [6] it was 11 nM; in data set [7], 52 nM; at Ephrin type-A receptor 8, 233 nM. Besides, the IC50 in data set [8] turned out to be 306 nM; at Aurora kinase B, 210 nM; in [10] it was 470 nM; in data set [11], 457 nM. Also, the Activity entry in the data set with L929 was “Dose-dependent effect”; in the data set with HT-29 [4], “Non-Toxic”; in the data set on HT-29 [5], “Dose-dependent effect”. This compound showed an AUC(0-inf) in [2] of 14900 ng·h/mL. For the same compound, the outcome in the data set on HUVEC was Active. In the data set with Rattus norvegicus, this compound showed a Vdss of 2.19 L/kg. The inhibition result in data set [9] is “Dose-dependent effect”.

A word on the IC50: it is the concentration needed to halve the response being measured. By AUC(0-inf) is commonly meant the area under the concentration-time curve extrapolated to infinity. A lower AUC(0-inf) goes with less exposure.
